Measurements as given in ChEMBL document CHEMBL4422684, “Identification of novel lysine demethylase 5-selective inhibitors by inhibitor-based fragment merging strategy” (Bioorg Med Chem, 2019).
The source made the active and inactive calls. The rule behind the calls is not given here.

Experiments:
[1] = target: T1, Lysine-specific demethylase 4A (Homo sapiens) (UniProt O75164); assay: Inhibition of human N-terminal His-tagged KDM4A (1 to 350 residues) expressed in Escherichia coli at 25 uM using H3(21-44)-K36(Me3)-GK(Biotin)/2-OG as substrate measured after 1 hr by Alphalisa assay relative to control
T1 sequence (whole entry): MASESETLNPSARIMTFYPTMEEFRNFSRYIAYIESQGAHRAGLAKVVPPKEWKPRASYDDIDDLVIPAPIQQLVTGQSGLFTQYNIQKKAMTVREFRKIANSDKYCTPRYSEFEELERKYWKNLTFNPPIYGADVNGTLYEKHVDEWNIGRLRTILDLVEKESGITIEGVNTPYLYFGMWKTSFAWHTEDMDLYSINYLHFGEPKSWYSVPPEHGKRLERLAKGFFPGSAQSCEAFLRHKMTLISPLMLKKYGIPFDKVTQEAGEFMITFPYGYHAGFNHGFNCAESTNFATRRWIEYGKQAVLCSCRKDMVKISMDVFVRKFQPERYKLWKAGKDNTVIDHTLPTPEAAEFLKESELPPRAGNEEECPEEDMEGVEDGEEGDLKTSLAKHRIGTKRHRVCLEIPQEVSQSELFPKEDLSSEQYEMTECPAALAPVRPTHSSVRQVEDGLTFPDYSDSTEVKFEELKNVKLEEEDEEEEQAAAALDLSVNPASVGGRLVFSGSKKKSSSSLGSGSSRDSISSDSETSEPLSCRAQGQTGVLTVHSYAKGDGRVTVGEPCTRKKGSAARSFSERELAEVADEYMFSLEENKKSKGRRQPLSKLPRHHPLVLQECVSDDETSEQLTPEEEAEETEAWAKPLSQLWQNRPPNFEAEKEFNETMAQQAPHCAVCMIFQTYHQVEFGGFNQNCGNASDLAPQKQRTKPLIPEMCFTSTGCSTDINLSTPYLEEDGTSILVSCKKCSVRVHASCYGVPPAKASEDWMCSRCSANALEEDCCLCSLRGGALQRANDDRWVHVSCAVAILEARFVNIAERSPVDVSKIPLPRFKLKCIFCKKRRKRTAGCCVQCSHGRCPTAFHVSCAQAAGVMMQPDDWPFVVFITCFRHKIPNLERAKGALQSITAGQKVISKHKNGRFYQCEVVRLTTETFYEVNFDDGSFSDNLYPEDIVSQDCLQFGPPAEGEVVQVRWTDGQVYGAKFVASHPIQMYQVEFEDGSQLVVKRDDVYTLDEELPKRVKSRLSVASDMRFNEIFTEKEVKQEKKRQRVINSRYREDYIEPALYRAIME
In short: (§1)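 AlphaLISA demethylase assay in 50 mM HEPES pH 7.5, 0.1% BSA, 0.01% Tween 20 with DMSO. Enzyme and inhibitor combined, then peptide plus 2-OG (50 µM), Fe(II) (5 µM) and ascorbate (100 µM) in the added mix; 1 h at room temperature with shaking.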

A549 = assay: Inhibition of KDM4 in human A549 cells assessed as increase in H3K9me3 levels up to 25 uM after 48 hrs by Western blot analysis; assay type: cell-based
In short: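 A549 cells (5 × 10^5 per 2 mL well, RPMI1640 with 10% heat-inactivated FBS) exposed 48 h to compounds at 1, 5 or 25 µM. SDS lysates normalised by BCA, separated on 5-20% SDS-PAGE, blotted to PVDF, blocked in 5% milk/TBS-T, probed for H3K4me3, H3K9me3, H3K27me3 and total H3, detected by HRP chemiluminescence.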

[2] = target: Lysine-specific demethylase 6B (Homo sapiens, UniProt O15054); assay: Inhibition of human C-terminal FLAG-tagged KDM6B (1043 to end residues) expressed in baculovirus infected Sf9 insect cells at 25 uM using H3(21-44)-K27(Me3)-GK(Biotin)/2-OG as substrate measured after 1 hr by Alphalisa assay relative to control; in short: as §1
Lysine-specific demethylase 6B, sequence (O15054 whole entry, the tested form may be a part): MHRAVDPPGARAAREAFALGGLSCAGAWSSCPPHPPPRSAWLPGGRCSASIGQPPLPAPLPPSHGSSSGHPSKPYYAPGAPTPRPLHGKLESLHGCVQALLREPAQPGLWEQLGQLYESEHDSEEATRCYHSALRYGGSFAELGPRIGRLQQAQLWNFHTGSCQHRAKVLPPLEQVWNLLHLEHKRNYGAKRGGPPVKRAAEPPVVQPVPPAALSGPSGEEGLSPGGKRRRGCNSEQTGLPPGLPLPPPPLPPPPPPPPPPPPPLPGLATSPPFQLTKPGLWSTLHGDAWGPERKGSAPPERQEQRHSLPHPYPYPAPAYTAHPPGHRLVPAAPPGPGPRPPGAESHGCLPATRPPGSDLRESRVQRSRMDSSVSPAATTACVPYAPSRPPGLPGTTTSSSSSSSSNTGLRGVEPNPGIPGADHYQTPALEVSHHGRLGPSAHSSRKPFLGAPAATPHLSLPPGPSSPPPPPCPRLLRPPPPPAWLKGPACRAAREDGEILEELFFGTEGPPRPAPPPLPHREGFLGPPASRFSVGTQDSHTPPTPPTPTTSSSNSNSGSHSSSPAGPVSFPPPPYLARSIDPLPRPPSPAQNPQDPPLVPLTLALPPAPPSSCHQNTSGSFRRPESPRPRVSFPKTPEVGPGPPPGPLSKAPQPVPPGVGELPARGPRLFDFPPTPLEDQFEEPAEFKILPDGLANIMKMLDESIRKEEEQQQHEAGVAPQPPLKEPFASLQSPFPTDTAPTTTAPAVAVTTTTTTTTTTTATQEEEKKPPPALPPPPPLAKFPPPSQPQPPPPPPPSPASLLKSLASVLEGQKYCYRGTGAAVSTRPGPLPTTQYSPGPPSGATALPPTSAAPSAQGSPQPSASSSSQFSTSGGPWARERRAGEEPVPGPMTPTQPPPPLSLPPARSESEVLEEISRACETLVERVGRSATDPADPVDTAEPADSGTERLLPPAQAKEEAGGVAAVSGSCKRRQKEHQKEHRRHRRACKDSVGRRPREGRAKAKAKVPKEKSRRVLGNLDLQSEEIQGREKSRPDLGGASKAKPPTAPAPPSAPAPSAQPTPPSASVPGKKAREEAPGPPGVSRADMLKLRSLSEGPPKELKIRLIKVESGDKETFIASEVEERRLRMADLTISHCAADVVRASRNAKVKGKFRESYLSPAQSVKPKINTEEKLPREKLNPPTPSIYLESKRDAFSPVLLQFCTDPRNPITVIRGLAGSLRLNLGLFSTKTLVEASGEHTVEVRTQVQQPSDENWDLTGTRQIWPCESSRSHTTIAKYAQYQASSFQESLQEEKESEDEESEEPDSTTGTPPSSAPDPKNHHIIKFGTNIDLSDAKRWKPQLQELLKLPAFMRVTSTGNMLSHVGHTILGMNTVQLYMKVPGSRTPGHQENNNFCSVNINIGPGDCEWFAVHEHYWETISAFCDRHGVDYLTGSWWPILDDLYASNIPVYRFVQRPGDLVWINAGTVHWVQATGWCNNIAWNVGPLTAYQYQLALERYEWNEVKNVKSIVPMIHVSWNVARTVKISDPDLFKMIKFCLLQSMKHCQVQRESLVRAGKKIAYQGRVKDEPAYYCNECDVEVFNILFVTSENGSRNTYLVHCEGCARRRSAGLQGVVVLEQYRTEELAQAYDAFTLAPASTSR

[3] = target: T2, Lysine-specific demethylase 2A (Homo sapiens, UniProt Q9Y2K7); assay: Inhibition of human N-terminal FLAG/Avi-tagged KDM2A (2 to 700 residues) expressed in baculovirus infected Sf9 insect cells using H3(21-44)-K36(Me2)-GK(Biotin)/2-OG as substrate measured after 1 hr by Alphalisa assay; in short: as §1
T2 sequence (Q9Y2K7 whole entry): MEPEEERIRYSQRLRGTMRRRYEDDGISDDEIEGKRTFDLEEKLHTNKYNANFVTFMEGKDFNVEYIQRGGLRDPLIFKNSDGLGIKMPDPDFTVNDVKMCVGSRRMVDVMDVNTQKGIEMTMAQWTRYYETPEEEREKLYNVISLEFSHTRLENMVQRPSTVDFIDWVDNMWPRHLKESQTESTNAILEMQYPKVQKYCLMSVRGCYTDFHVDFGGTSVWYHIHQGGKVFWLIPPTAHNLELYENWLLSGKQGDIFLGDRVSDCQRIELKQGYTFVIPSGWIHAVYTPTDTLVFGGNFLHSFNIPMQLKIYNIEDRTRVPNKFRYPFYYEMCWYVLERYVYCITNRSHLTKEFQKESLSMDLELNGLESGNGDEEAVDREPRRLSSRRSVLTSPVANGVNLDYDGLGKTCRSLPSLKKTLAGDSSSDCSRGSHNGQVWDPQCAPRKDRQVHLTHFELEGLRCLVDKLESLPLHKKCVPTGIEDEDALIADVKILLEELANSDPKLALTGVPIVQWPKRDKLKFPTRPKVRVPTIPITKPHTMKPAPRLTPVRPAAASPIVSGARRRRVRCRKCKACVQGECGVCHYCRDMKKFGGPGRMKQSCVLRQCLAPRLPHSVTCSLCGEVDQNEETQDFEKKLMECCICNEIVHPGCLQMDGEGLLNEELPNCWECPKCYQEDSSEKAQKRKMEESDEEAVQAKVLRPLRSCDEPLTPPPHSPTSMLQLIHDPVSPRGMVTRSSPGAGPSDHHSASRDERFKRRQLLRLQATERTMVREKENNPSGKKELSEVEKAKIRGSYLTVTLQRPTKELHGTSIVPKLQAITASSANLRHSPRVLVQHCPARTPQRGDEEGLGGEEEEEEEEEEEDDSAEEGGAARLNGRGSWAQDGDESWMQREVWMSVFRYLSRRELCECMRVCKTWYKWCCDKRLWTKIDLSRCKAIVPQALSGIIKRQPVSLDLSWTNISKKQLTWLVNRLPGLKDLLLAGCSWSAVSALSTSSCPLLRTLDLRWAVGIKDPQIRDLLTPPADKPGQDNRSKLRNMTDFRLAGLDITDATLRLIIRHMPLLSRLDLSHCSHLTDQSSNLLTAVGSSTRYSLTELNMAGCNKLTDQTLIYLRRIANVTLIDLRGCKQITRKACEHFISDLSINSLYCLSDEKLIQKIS

[4] = target: T3, Lysine-specific demethylase 4A (Homo sapiens, UniProt O75164); assay: Inhibition of human N-terminal His-tagged KDM4A (1 to 350 residues) expressed in Escherichia coli using H3(21-44)-K36(Me3)-GK(Biotin)/2-OG as substrate measured after 1 hr by Alphalisa assay; in short: as §1
T3 sequence (O75164 whole entry): T1 sequence (whole entry)

inhibition [1] [%]	inhibition [2] [%]	IC50 [3] [µM]	IC50 [4] [µM]	Compound	inhibition (A549)
32.4				CCCCCCN(C)CCc1ccc(-c2[nH]c3c(C#N)cnn3c(=O)c2C(C)C)cc1	inactive
35.9	69.1			CC(C)c1c(-c2ccccc2)[nH]c2c(C#N)cnn2c1=O	
		> 50	25	CCCCCCN(C)Cc1ccc(-c2[nH]c3c(C#N)cnn3c(=O)c2C(C)C)cc1	inactive
